The source of these data is ChEMBL document CHEMBL1129298, “Nonpeptide angiotensin II receptor antagonists: synthesis, biological activities, and structure-activity relationships of imidazole-5-carboxylic acids bearing alkyl, alkenyl, and hydroxyalkyl substituents at the 4-position and their related compounds” (J Med Chem, 1996).

In general, inhibition in vivo refers to the percentage by which the read-out fell short of the control. A high value points to a strong effect. For orientation: IC50 means the concentration that inhibits the measured activity by half. Low readings indicate greater potency, high ones weaker potency. The Inhibition is the relative decrease from the control value, in per cent. High values mean a response far below the control, low ones a response near the control.

Values joined by “and” are separate entries in the source; they are usually repeats but may differ in a detail not shown here. Equal entries are not always repeated.

Assay [1] addresses Angiotensin II receptor (Rattus norvegicus) (UniProt P29089+P25095+P35351). Briefly: In vivo inhibitory activity against angiotensin II induced pressor response in anesthetized normotensive rats. Type of assay: functional, organism-based. The method in brief: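 Male Wistar-Imamichi rats (300–400 g) under inactin (100 mg/kg ip), with femoral arterial and venous cannulae. AII 50 ng/kg iv every 10 min until responses were constant. Compound in DMSO was then given iv and AII re-injected 2 min later.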

For assay [2], the system named is Rattus norvegicus. Briefly: Inhibitory activity against AII-Induced Pressor response at 0.3 mg/Kg at 1 hr. Type of assay: functional. In short, it runs like this:
(§1)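 Male Wistar-Imamichi rats (300–400 g) cannulated under pentobarbital (50 mg/kg ip), fasted 24 h, tested conscious the next day. AII 50 ng/kg iv was repeated until constant, then compound in 50% aqueous DMF given orally. AII was repeated over 8 h, and mean blood pressure response inhibition (%) was recorded at 1, 3, 6 h. n = 3–5.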

Assay [3] relates to Rattus norvegicus. In words: Inhibitory activity against AII-Induced Pressor response at 0.3 mg/Kg at 3 hour. In kind it is functional. In short, it runs like this: as §1
Assay [4] deals with Rattus norvegicus. Briefly: Inhibitory activity against AII-Induced Pressor response at 0.3 mg/Kg at 6 hour. Type of assay: functional. In short, it runs like this:
as §1

The test system of assay [5] is Rattus norvegicus. In words: Inhibitory activity against AII-Induced Pressor response at 0.03 mg/Kg at 1 hr. Type of assay: functional. In short, it runs like this:
as §1

For assay [6], the system named is Rattus norvegicus. In words: Inhibitory activity against AII-Induced Pressor response at 0.03 mg/Kg at 3 hour. Type of assay: functional. The method in brief: as §1
In assay [7] the test system is Rattus norvegicus. In words: Inhibitory activity against AII-Induced Pressor response at 0.03 mg/Kg at 6 hour. In kind it is functional. The method in brief: as §1
The test system of assay [8] is Rattus norvegicus. Briefly: Inhibitory activity against AII-Induced Pressor response at 0.1 mg/Kg at 3 hour. In kind it is functional. The method in brief:
as §1

In assay [9] the test system is Rattus norvegicus. In words: Inhibitory activity against AII-Induced Pressor response at 0.1 mg/Kg at 6 hour. In kind it is functional. In short, it runs like this:
as §1

Assay [10] concerns Rattus norvegicus. Briefly: Inhibitory activity against AII-Induced Pressor response at 0.1 mg/Kg at 1 hr. Type of assay: functional. The method in brief:
as §1

Assay [11] deals with T1, Type-1 angiotensin II receptor (Bos taurus, UniProt P25104).
T1 sequence (P25104 whole entry): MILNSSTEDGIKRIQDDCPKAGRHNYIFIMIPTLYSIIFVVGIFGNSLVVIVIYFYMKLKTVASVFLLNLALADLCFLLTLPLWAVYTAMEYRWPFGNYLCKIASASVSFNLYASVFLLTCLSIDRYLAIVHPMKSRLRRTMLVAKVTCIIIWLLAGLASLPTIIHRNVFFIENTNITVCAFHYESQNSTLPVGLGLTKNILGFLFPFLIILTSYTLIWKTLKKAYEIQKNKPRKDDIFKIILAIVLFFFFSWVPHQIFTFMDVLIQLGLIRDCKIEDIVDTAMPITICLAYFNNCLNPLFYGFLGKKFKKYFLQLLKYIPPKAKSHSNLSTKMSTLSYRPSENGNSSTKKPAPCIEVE
Briefly: In vitro for inhibition of [125I]-angiotensin II (0.1 nM) binding to angiotensin II receptor type 1 in membrane fractions of bovine adrenal cortex. In kind it is tissue-based.

Assay [12] relates to Rattus norvegicus. Briefly: Inhibitory activity against AII-Induced Pressor response at 1 mg/Kg at 1 hr. Type of assay: functional. The method in brief: as §1
The subject of assay [13] is Rattus norvegicus. Briefly: Inhibitory activity against AII-Induced Pressor response at 1 mg/Kg at 3 hour. In kind it is functional. In short, it runs like this:
as §1

The test system of assay [14] is Rattus norvegicus. In words: Inhibitory activity against AII-Induced Pressor response at 1 mg/Kg at 6 hour. Type of assay: functional. The method in brief:
as §1

Assay [15] deals with Rattus norvegicus. In words: Inhibitory activity against AII-Induced Pressor response at 1 mg/kg at 1 hr. In kind it is functional. In short, it runs like this: as §1
For assay [16], the system named is Rattus norvegicus. In words: Inhibitory activity against AII-Induced Pressor response at 1 mg/kg at 3 hour. In kind it is functional. To be noted: 1 mg/kg. In short, it runs like this: as §1
For assay [17], the system named is Rattus norvegicus. In words: Inhibitory activity against AII-Induced Pressor response at 1 mg/kg at 6 hour. Type of assay: functional. The method in brief: as §1
Assay [18] relates to Rattus norvegicus. Briefly: Inhibitory activity against AII-Induced Pressor response at 3 mg/Kg at 1 hr. In kind it is functional. The method in brief: as §1
The subject of assay [19] is Rattus norvegicus. In words: Inhibitory activity against AII-Induced Pressor response at 0.3 mg/Kg at 3 hr. In kind it is functional. The method in brief:
as §1

In assay [20] the test system is Rattus norvegicus. In words: Inhibitory activity against AII-Induced Pressor response at 10 mg/Kg at 3 hour. In kind it is functional. In short, it runs like this:
as §1

Assay [21] relates to Rattus norvegicus. Briefly: Inhibitory activity against AII-Induced Pressor response at 10 mg/Kg at 6 hour. In kind it is functional. In short, it runs like this: as §1
Assay [22] concerns Rattus norvegicus. Briefly: Inhibitory activity against AII-Induced Pressor response at 3 mg/Kg at 3 hour. In kind it is functional. In short, it runs like this: as §1
In assay [23] the test system is Rattus norvegicus. Briefly: Inhibitory activity against AII-Induced Pressor response at 3 mg/Kg at 6 hour. Type of assay: functional. The method in brief:
as §1

For assay [24], the system named is Rattus norvegicus. Briefly: Inhibitory activity against AII-Induced Pressor response at 10 mg/Kg at 1 hr. Type of assay: functional. The method in brief: as §1

For `CCCc1nc(C(C)O)c(C(=O)O)n1Cc1ccc(-c2ccccc2-c2nn[nH]n2)cc1` (configuration not stated), in assay [1], the ID50 came out at 6.3 µg/kg. Also, the figures for the inhibition in vivo at 0.3 mg/kg in assay [2], in [3] and in assay [4] were 80%, 78% and 69%, respectively.
Take `CCCc1nc(CO)c(C(=O)O)n1Cc1ccc(-c2ccccc2-c2nn[nH]n2)cc1`: the ID50 in [1] is 6.2 µg/kg. Besides, the inhibition in vivo at 0.3 mg/kg in [2] came to 76%; in assay [3], 75%; in assay [4] it was 65%.
For the compound `CCCc1nc(C(C)(C)O)c(C(=O)OCOC(=O)C(C)(C)C)n1Cc1ccc(-c2ccccc2-c2nn[nH]n2)cc1`, the inhibition in vivo at 0.03 mg/kg in [5] came to 29%; in [6], 41%; in assay [7], 43%. Further, the inhibition in vivo at 0.1 mg/kg was found to be 84% in [8], 70% in assay [9] and 75% in [10]. For the same compound, the inhibition in vivo at 0.3 mg/kg in assay [2] is 76%; in [3], 85%; in assay [4] it was 90%.
On to `CCCc1nc(C(C)(C)O)c(C(=O)O)n1Cc1ccc(-c2ccccc2-c2nnn[nH]2)cc1` [OLMESARTAN], for which the IC50 in [11] worked out at 8.1 nM. This compound came in with an ID50 in [1] of 7.9 µg/kg. In addition, the inhibition in vivo at 0.3 mg/kg in [2] turned out to be 83%; in [3] it was 77%; in [4], 78%. For the same compound, the inhibition in vivo at 1 mg/kg in assay [12] was found to be 98%; in assay [13], 98%; in assay [14], 93%.
Regarding `CCCc1nc(C(C)(C)O)c(C(=O)OCOC(=O)C(C)(C)C)n1Cc1ccc(-c2ccccc2C(=O)O)cc1`, the inhibition in vivo at 1 mg/kg in assay [15] came out at 52%; in [17] (Rattus norvegicus, 6 h, dose 1 mg/kg), 75%. Also, the Inhibition is 61% and 85% in assay [16]; 87% in [17] (dose 3 mg/kg, in the assay text read “3 mg/kg” for “1 mg/kg”). The compound further gave an inhibition in vivo at 3 mg/kg in [18] of 85%. In addition, the inhibition in vivo at 0.3 mg/kg in [2] stood at 43%; in assay [19], 32%.
Consider `CCCCc1nc(Cl)c(CO)n1Cc1ccc(-c2ccccc2-c2nnn[nH]2)cc1` [LOSARTAN], for which, in assay [1], the ID50 amounted to 300 µg/kg. Besides, the results for the inhibition in vivo at 10 mg/kg in assay [20], in assay [21] and in assay [24] were 77%, 85% and 69%, respectively. Moreover, the inhibition in vivo at 3 mg/kg in assay [18] was found to be 38%; in [22] it was 35%; in assay [23] it was 65%. Also, the values for the inhibition in vivo at 1 mg/kg in assay [12], in assay [13] and in assay [14] were 12%, 12% and 32%, respectively.
For `CCCCc1nc(Cl)c(C(=O)O)n1Cc1ccc(-c2ccccc2-c2nn[nH]n2)cc1` [CARBOXYLIC ACID METABOLITE], the ID50 in assay [1] turned out to be 100 µg/kg. Besides, the inhibition in vivo at 10 mg/kg amounted to 93% in [20], 89% in assay [21] and 89% in [24]. Moreover, the inhibition in vivo at 3 mg/kg in [18], in [22] and in assay [23] was 81% throughout. Besides, the inhibition in vivo at 1 mg/kg in [12] was found to be 74%; in [13], 72%; in assay [14], 70%.
